According to article PMC2141641 (The Journal of Cell Biology, 1997):

Experiments:
[1] = tested on: Human dermal microvascular endothelial cells (HMVECs); experiment: Endothelial cell migration assay, HMVECs; type: cell-based; settings: for inhibition of bFGF-induced HMVEC migration by other CD36 ligands / effect on migration when tested alone: 2 μg/ml
Method in brief: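 Human dermal microvascular cells (passages 6–9) were serum-starved and then migrated in a Boyden chamber 4 h at 37°C toward bFGF. Collagen I, LDL and copper-oxidized LDL were tested at 2 μg/ml, with or without 10 μg/ml anti-CD36 IgG added to both wells. Quadruplicate wells, two experiments. Counts were normalized to bFGF minus control-medium background. Two-tailed t test was run on raw data.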

CD36 null animals = settings: ref Febbraio, M., O.V. Volpert, N.P. Bouck, and R.L. Silverstein, unpublished data; cited from earlier work
[2] = tested on: neovascularization in vivo; settings: ref O'Reilly et al., 1994; cited from earlier work
endothelial cells [3] = settings: cited from earlier work
[4] = tested on: Bovine adrenal capillary endothelial cells (BCECs); experiment: Endothelial cell migration assay, BCECs; type: cell-based
Method in brief: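 Bovine adrenal capillary cells (DME, 10% donor calf serum, 1% endothelial mitogen; passage 15) were starved overnight in DME/0.1% BSA. 3 × 10^4 cells/well were attached 2 h at 37°C to a gelatinized membrane in an inverted Boyden chamber, then reinverted. GST–CD36 fusion proteins were preincubated with 2 nM TSP-1, warmed to room temperature, and added to the top wells. Migration to bFGF ran 4 h at 37°C. Migrated cells/10 high-power fields counted; normalized to bFGF minus background.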

CD36-transfected HUVECs [5] = experiment: Tube formation assay in Matrigel, CD36-transfected HUVECs; type: cell-based, human; settings: 24 h at 37°C, endogenous TSP-1 expression by clones
[6] = tested on: Melanoma cells not transfected with CD36; settings: ref Silverstein et al., 1992; cited from earlier work
CD36 = settings: cited from earlier work
CD36-transfected HUVECs [7] = experiment: Migration assay of CD36-transfected HUVEC clones; type: cell-based, human; settings: TSP-1 2 nM, bFGF
Method in brief: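 HUVECs at passage 2 were lipofected with a CD36 plasmid (30 μg DNA, 5 h, 37°C) and selected in 100 μg/ml G418. Cloned lines were checked for CD36 by flow cytometry. Clones migrated toward bFGF in a Boyden chamber (4 h, 37°C) with 2 nM TSP-1, with or without 10 μg/ml anti-CD36 antibody OKM-5. Four experiments; normalized to bFGF minus background.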

endothelial cells [8] = settings: in vitro; ref Tolsma et al., 1997; cited from earlier work
[9] = tested on: neovascularization, rodent cornea; settings: rodent cornea assay; ref Good et al., 1990; Tolsma et al., 1993; cited from earlier work
endothelial cells [10] = settings: in vitro; ref Iruela-Arispe et al., 1991; DiPietro et al., 1994; Canfield and Schor, 1995; cited from earlier work
[11] = tested on: neovascularization, polyvinyl sponge; settings: polyvinyl sponge assay; ref Good et al., 1990; Tolsma et al., 1993; cited from earlier work

## Angiostatin
[1]; angiostatin 2 μg/ml, bFGF, control inhibitor
  inhibition of HMVEC migration by angiostatin: inhibition of endothelial cell migration by angiostatin
CD36 null animals
  inhibition of corneal neovascularization in CD36 null animals: not by angiostatin is defective in CD36 null animals
[2]
  inhibition of angiogenesis in vivo by angiostatin: of angiogenesis in vivo
Endothelial cells [3]; ref Gately et al., 1996
  inhibition of endothelial cell migration in vitro by angiostatin: well-established inhibitor of endothelial cell migration in vitro

## FP93-120: GST–CD36 fusion protein containing the TSP-1 binding region, amino acids 93–120 (YRVRFLAKENVTQDAEDNTVSFLQPNGA; left off: GST, end not stated, kept) [reference compound]
[4]; Col overlap 30 μM, bFGF, fusion protein preincubated 2 h at 4°C
  block of inhibition of migration by Col overlap peptide: blocked the inhibitory effects of Col overlap

## Thrombospondin-1 [TSP-1]
CD36-transfected HUVECs [5]
  TSP-1 inhibition of tube formation after CD36 transfection: became sensitive to TSP-1 inhibition of both migration and tube formation
[6]
  TSP-1 binding to melanoma cells not transfected with CD36: do not bind TSP-1
CD36; minimal region of CD36, ref Pearce et al., 1995
  interaction of TSP-1 with CD36 amino acids 93–120: specific, saturable, and reversible manner
[1]; TSP-1 2 nM
  inhibition of bFGF-induced HMVEC migration by TSP-1: inhibition of bFGF-induced migration of HMVECs by TSP-1
CD36-transfected HUVECs [7]; clone 35 (very low CD36)
  TSP-1 inhibition of migration of CD36-transfected clone 35: refractory to TSP-1 inhibition
CD36-transfected HUVECs [7]; clones 31 and 36 (higher CD36)
  TSP-1 inhibition of migration of CD36-transfected clones 31 and 36: sensitive to TSP-1 inhibition
Endothelial cells [8]
  concentration inhibiting lumen formation: below 20 nM
[4]; TSP-1 2 nM
  inhibition of bFGF-induced migration by TSP-1, BCEC: TSP-1 inhibition of bFGF-induced migration
[9]
  prevention of neovascularization in vivo, rodent cornea: able to prevent neovascularization in vivo
CD36 null animals
  inhibition of corneal neovascularization in CD36 null animals: defective in CD36 null animals
Endothelial cells [3]; ref Good et al., 1990, Tolsma et al., 1993
  concentrations effective in vitro (inhibition of angiogenesis): subnanomolar
Endothelial cells [3]; ref Taraboletti et al., 1990, Tolsma et al., 1993, Gao et al., 1996
  concentration inhibiting endothelial cell migration (biphasic dose response): less than 20 nM
Endothelial cells [10]
  concentration inhibiting tube formation: below 20 nM
[11]
  prevention of neovascularization in vivo, polyvinyl sponge: able to prevent neovascularization in vivo

## glutathione-S-transferase [GST, reference compound]
[4]; TSP-1 2 nM, fusion protein preincubated 2 h at 4°C, migration 4 h at 37°C
  block of TSP-1 inhibition of bFGF-induced migration: ineffective

## human type I collagen [human collagen I]
[1]
  inhibition of bFGF-induced HMVEC migration by other CD36 ligands: inhibited bFGF-induced HMVEC migration
  effect on migration when tested alone: no significant effect on migration

## low-density lipoprotein [LDL]
CD36; ref Endemann et al., 1993
  binding of unoxidized LDL to CD36: unable to bind CD36
[1]
  inhibition of bFGF-induced HMVEC migration by other CD36 ligands: failed to influence HMVEC migration
  effect on migration when tested alone: no significant effect on migration

## oxidized low-density lipoprotein [OxLDL]
[1]
  inhibition of bFGF-induced HMVEC migration by other CD36 ligands: inhibited bFGF-induced HMVEC migration
  effect on migration when tested alone: no significant effect on migration
[1]; bFGF-induced HMVEC migration, data not shown
  concentration below which ineffective at inhibiting migration: below 0.1 nM
